The values below come from ChEMBL document CHEMBL1126198, “A new class of high affinity ligands for the neurokinin A NK2 receptor: psi (CH2NR) reduced peptide bond analogues of neurokinin A4-10” (J Med Chem, 1992).

One may read the IC50 as the concentration at which inhibition is half-maximal. A lower IC50 goes with greater potency in that assay.

Starred links: 1 amine or outer side, 2 acyl side, 3 side chain; linkers in the order of their positions; H or OH if unused. Non-standard residues stand in square brackets, D forms with d. Residues, ends and D or L forms follow the SMILES beside them. *: point of attachment. X3 = N[C@@H](CC(=O)O)C(=O)N[C@@H](CO)CN([C@@H](Cc1ccccc1)C(=O)[*:2])[*:1]; Leuψ(CH2NH)PheNH2 = CC(C)C[C@@H](CN[C@@H](Cc1ccccc1)C(N)=O)N*; X9 = CC(C)CC(=O)N(C[C@H](CC(C)C)N*)[C@@H](CC(C)C)C(N)=O; X7 = CCCN(C[C@H](CC(C)C)N*)[C@@H](Cc1ccccc1)C(N)=O; X4 = CC(C)C[C@H](NC(=O)[C@H](CC(C)C)NCCN*)C(N)=O; X2 = CCN(C[C@H](CC(C)C)N*)[C@@H](CC(C)C)C(N)=O; X8 = CC(C)C[C@@H](CN(C)[C@@H](CC(C)C)C(N)=O)N*; X6 = CC(C)C[C@H](NC[C@H](Cc1ccccc1)N*)C(N)=O; X1 = CC(C)C[C@@H](CN[C@@H](CC(C)C)C(N)=O)N*; X5 = O=C(O)CCCN([C@@H](CO)C(=O)[*:2])[*:1]; βAla = NCCC(=O)O

The test system of one assay is Cricetinae gen. sp. Kind of assay: Compound was evaluated for the competitive antagonism of NKA-stimulated PI (phosphatidylinositol) turnover in hamster urinary bladder tissue using [3H]inositol as radioligand. It counts as functional. The note with it: read-out: pA2 (converted). In outline:
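Chopped hamster bladder labeled 1 h at 37 °C with [3H]myo-inositol. Assay run at room temperature in Krebs-HEPES (20 mM). Total inositol phosphates isolated on ion-exchange columns eluted sequentially, starting with water. PI turnover ratio = inositol phosphates cpm / organic extraction phase cpm. Basal level taken without NKA; maximum stimulation with 1 μM NKA. Mean ± SEM of separate experiments.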
With `CC(C)C[C@@H](CN[C@@H](CC(C)C)C(N)=O)NC(=O)CNC(=O)[C@@H](NC(=O)[C@H](Cc1ccccc1)NC(=O)[C@H](CO)NC(=O)[C@@H](N)CC(=O)O)C(C)C` (H-DSFVG-X1), the Kb is 0.2 µM.

For another assay, the target named is T1, Substance-K receptor (Mesocricetus auratus, UniProt P51144).
T1 sequence (P51144 whole entry): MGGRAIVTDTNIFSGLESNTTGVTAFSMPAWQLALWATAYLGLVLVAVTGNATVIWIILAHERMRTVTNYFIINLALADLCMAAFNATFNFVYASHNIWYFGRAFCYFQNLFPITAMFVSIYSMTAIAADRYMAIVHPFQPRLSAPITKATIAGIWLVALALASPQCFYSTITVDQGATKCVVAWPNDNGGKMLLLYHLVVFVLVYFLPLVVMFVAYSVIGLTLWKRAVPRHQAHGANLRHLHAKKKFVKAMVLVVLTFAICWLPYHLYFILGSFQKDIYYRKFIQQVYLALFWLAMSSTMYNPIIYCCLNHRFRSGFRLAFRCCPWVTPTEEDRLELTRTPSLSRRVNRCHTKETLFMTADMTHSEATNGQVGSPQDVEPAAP
Kind of assay: Competitive inhibition of [125I]NKA binding to hamster urinary bladder Tachykinin receptor 2. It counts as single protein.
Details: not given
The molecule `CSCC[C@H](NC(=O)[C@H](CC(C)C)NC(=O)CNC(=O)[C@@H](NC(=O)[C@H](Cc1ccccc1)NC(=O)[C@H](CO)NC(=O)[C@@H](N)CC(=O)O)C(C)C)C(N)=O` displayed a half-maximal inhibitory concentration (IC50) of 0.006 µM.

As to `CC(C)C[C@H](NC(=O)[C@H](CC(C)C)NC(=O)CNC(=O)[C@@H](NC[C@H](Cc1ccccc1)NC(=O)[C@H](CO)NC(=O)[C@@H](N)CC(=O)O)C(C)C)C(N)=O`, the IC50 was > 10 µM. `CC(C)C[C@H](NC(=O)[C@H](CC(C)C)NC(=O)CNC[C@@H](NC(=O)[C@H](Cc1ccccc1)NC(=O)[C@H](CO)NC(=O)[C@@H](N)CC(=O)O)C(C)C)C(N)=O` yielded an IC50 of 5.66 µM.

The molecule `CC(C)C[C@H](NC(=O)[C@H](CC(C)C)NC(=O)CNC(=O)[C@@H](NC(=O)[C@H](Cc1ccccc1)NC(=O)[C@H](CO)NC(=O)[C@@H](N)CC(=O)O)C(C)C)C(N)=O` yielded an IC50 of 0.136 µM. Still for that read-out and setting: the value for `CC(C)C[C@H](NC(=O)[C@H](CC(C)C)NCCNC(=O)[C@@H](NC(=O)[C@H](Cc1ccccc1)NC(=O)[C@H](CO)NC(=O)[C@@H](N)CC(=O)O)C(C)C)C(N)=O` (H-DSFV-X4) was > 10 µM.

For `CC(C)C[C@@H](CN[C@@H](CC(C)C)C(N)=O)NC(=O)CNC(=O)[C@@H](NC(=O)[C@H](Cc1ccccc1)NC(=O)[C@H](CO)NC(=O)[C@@H](N)CC(=O)O)C(C)C` (H-DSFVG-X1), the IC50 came out at 0.115 µM. With `CCN(C[C@H](CC(C)C)NC(=O)CNC(=O)[C@@H](NC(=O)[C@H](Cc1ccccc1)NC(=O)[C@H](CO)NC(=O)[C@@H](N)CC(=O)O)C(C)C)[C@@H](CC(C)C)C(N)=O` (H-DSFVG-X2), the IC50 was determined as 0.277 µM.

Consider `CC(C)C[C@H](NC[C@H](Cc1ccccc1)NC(=O)CNC(=O)[C@@H](NC(=O)[C@H](Cc1ccccc1)NC(=O)[C@H](CO)NC(=O)[C@@H](N)CC(=O)O)C(C)C)C(N)=O` (H-DSFVG-X6), for which the IC50 is > 10 µM.

`CC(C)C[C@@H](CN(C)[C@@H](CC(C)C)C(N)=O)NC(=O)CNC(=O)[C@@H](NC(=O)[C@H](Cc1ccccc1)NC(=O)[C@H](CO)NC(=O)[C@@H](N)CC(=O)O)C(C)C` (H-DSFVG-X8) had an IC50 of 0.193 µM.

Consider `CC(C)CC(=O)N(C[C@H](CC(C)C)NC(=O)CNC(=O)[C@@H](NC(=O)[C@H](Cc1ccccc1)NC(=O)[C@H](CO)NC(=O)[C@@H](N)CC(=O)O)C(C)C)[C@@H](CC(C)C)C(N)=O` (H-DSFVG-X9), for which the half-maximal inhibitory concentration (IC50) was 0.162 µM.

Take `CC(C)C[C@@H](CN[C@@H](Cc1ccccc1)C(N)=O)NC(=O)CNC(=O)[C@@H](NC(=O)[C@H](Cc1ccccc1)NC(=O)[C@H](CO)NC(=O)[C@@H](N)CC(=O)O)C(C)C` (H-DSFVG-{Leuψ(CH2NH)PheNH2}): the IC50 is 0.009 µM. The same measure, in the same setting: under `CC(C)C[C@@H](CN[C@@H](CC(C)C)C(N)=O)NC(=O)CCNC(=O)[C@@H](NC(=O)[C@H](Cc1ccccc1)NC(=O)[C@H](CO)NC(=O)[C@@H](N)CC(=O)O)C(C)C` (H-DSFV[βAla]-X1) stands 0.108 µM; under `CCCN(C[C@H](CC(C)C)NC(=O)CCNC(=O)[C@@H](NC(=O)[C@H](Cc1ccccc1)NC(=O)[C@H](CO)NC(=O)[C@@H](N)CC(=O)O)C(C)C)[C@@H](Cc1ccccc1)C(N)=O` (H-DSFV[βAla]-X7), 0.001 µM.

Take `CC(C)C[C@@H](CN[C@@H](Cc1ccccc1)C(N)=O)NC(=O)CCNC(=O)[C@@H](NC(=O)[C@H](Cc1ccccc1)NC(=O)[C@H](CO)NC(=O)[C@@H](N)CC(=O)O)C(C)C` (H-DSFV[βAla]-{Leuψ(CH2NH)PheNH2}): the half-inhibitory concentration (IC50) was found to be 0.01 µM. `CC(C)C[C@H](NC(=O)[C@H](CC(C)C)NC(=O)CNC(=O)[C@@H](NC(=O)[C@H](Cc1ccccc1)NC[C@H](CO)NC(=O)[C@@H](N)CC(=O)O)C(C)C)C(N)=O` (H-[X3]VGLL-NH2): the IC50 was > 10 µM. Same read-out and setting: the value for `CC(C)C[C@H](NC(=O)[C@H](CC(C)C)NC(=O)CNC(=O)[C@@H](NC(=O)[C@H](Cc1ccccc1)NC(=O)[C@H](CO)NCCCC(=O)O)C(C)C)C(N)=O` (H-[X5]FVGLL-NH2) was 1.65 µM; that for `CSCC[C@H](NC(=O)[C@H](CC(C)C)NC(=O)CNC(=O)[C@@H](NC(=O)[C@H](Cc1ccccc1)NC(=O)[C@H](CO)NC(=O)[C@H](CC(=O)O)NC(=O)[C@@H](NC(=O)[C@H](CCCCN)NC(=O)[C@@H](N)Cc1cnc[nH]1)[C@@H](C)O)C(C)C)C(N)=O` [NEUROKININ A] was 0.001 µM; that for `CSCC[C@H](NC(=O)[C@H](CC(C)C)NC(=O)CNC(=O)[C@H](Cc1ccccc1)NC(=O)[C@H](Cc1ccccc1)NC(=O)[C@H](CCC(N)=O)NC(=O)[C@H](CCC(N)=O)NC(=O)[C@@H]1CCCN1C(=O)[C@H](CCCCN)NC(=O)[C@@H]1CCCN1C(=O)[C@@H](N)CCCN=C(N)N)C(N)=O` [SUBSTANCE P] was 0.148 µM.
